How the values were obtained:
[1] = tested on: H3K14ac at the mouse Pitx2 promoter site; experiment: Re-ChIP; assay type: cell-based; settings: transfected C2C12 cells, qualitative
[2] = tested on: Pitx2; experiment: Endogenous Pitx2 transcript level in transfected C2C12 cells; assay type: cell-based, mouse; settings: C2C12 cells 2 days following transfection
[3] = tested on: H3K14ac sites in the C2C12 cell nucleus; experiment: Immunofluorescence co-localization with H3K14ac in C2C12 cell nucleus; assay type: cell-based, mouse; settings: ectopically expressed EGFP-fusion DPF3b; confocal fluorescence imaging
How it was run: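 C2C12 myoblasts grown in DMEM with 10% fetal calf serum were transfected with full-length human DPF3b fused to EGFP. H3K14ac was stained with the same anti-H3K14ac antibody used for ChIP and a Texas Red-conjugated secondary. Nuclear overlap of the EGFP and Texas Red signals was imaged on an automated confocal microscope and images were overlaid.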

B1: DPF3b: full length human DPF3b cloned into pEGFP-C1 vector, transfected in C2C12 cells (protein)
chain: MATVIHNPLKALGDQFYKEAIEHCRSYNSRLCAERSVRLPFLDSQTGVAQNNCYIWMEKRHRGPGLAPGQLYTYPARCWRKKRRLHPPEDPKLRLLEIKPEVELPLKKDGFTSESTTLEALLRGEGVEKKVDAREEESIQEIQRVLENDENVEEGNEEEDLEEDIPKRKNRTRGRARGSAGGRRRHDAASQEDHDKPYVCDICGKRYKNRPGLSYHYAHTHLASEEGDEAQDQETRSPPNHRNENHRPQKGPDGTVIPNNYCDFCLGGSNMNKKSGRPEELVSCADCGRSGHPTCLQFTLNMTEAVKTYKWQCIECKSCILCGTSENDDQLLFCDDCDRGYHMYCLNPPVAEPPEGSWSCHLCWELLKEKASAFGCQA
modifications: left off: EGFP, end not stated, kept
**Q.** For B1, which “DPF3b/H3K14ac interaction at Pitx2 promoter” value [1] is on record?
**A.** interacts with H3K14ac at the Pitx2 promoter site

**Q.** What about the “enhancement of endogenous Pitx2 transcript” value [2] of the same molecule?
**A.** more than 3 fold

**Q.** And the “co-localization with H3K14ac sites in C2C12 cell nucleus” value [3]?
**A.** co-localized with H3K14ac sites
